In ChEMBL document CHEMBL4689842, “EUbOPEN Chemogenomics Library wave 1” (2021):

Tested on: HEK-293T
Assay: Multiplex assay against HEK293T;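 for Population Tubulin-Different-Phenotype (%): share of the cells with healthy nuclei that show this phenotype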
Format: toxicity, cell-based
Settings: human
Method in brief: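 Live cells were stained at seeding with Hoechst33342, BioTracker Green Microtubule Cytoskeleton Dye, MitoTracker Red and Annexin V Alexa Fluor 680. Following compound addition, they were imaged on a CQ1 microscope at 37°C and 5% CO2 and gated by CellPathfinder machine learning into Hoechst high-intensity objects or normal cells, with normal cells split into healthy, pyknosed or fragmented nuclei and pyknosed cells into mitotic or apoptotic. Tubulin, mitochondrial-mass and membrane-permeability phenotypes are per cents of healthy-nucleus cells.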

[1] = 12 h, 1 µM, compound concentration 1 uM, replicate 1
[2] = 12 h, 1 µM, compound concentration 1 uM, replicate 2
[3] = 12 h, 10 µM, compound concentration 10 uM, replicate 1
[4] = 12 h, 10 µM, compound concentration 10 uM, replicate 2
[5] = 24 h, 1 µM, compound concentration 1 uM, replicate 1
[6] = 24 h, 1 µM, compound concentration 1 uM, replicate 2
[7] = 24 h, 10 µM, compound concentration 10 uM, replicate 1
[8] = 24 h, 10 µM, compound concentration 10 uM, replicate 2
[9] = 48 h, 1 µM, compound concentration 1 uM, replicate 1
[10] = 48 h, 1 µM, compound concentration 1 uM, replicate 2
[11] = 48 h, 10 µM, compound concentration 10 uM, replicate 1
[12] = 48 h, 10 µM, compound concentration 10 uM, replicate 2

## O=C1N/C(=N/c2ccccc2F)S/C1=C\c1ccc(C(=O)O)cc1
[1]
  Population Apoptotic (%): 31%
  Population Fragmented Nuclei (%): 14%
  Population Healthy Nuclei (%): 38%
  Population Hoechst High Intensity Objects (%): 14%
  Population Membrane Permeable-Phenotype (%): 0%
  Population Mitochondria Different-Phenotype (%): 70%
  Population Mitotic Cells (%): 68%
  Population Normal (%): 85%
  Population Pyknosed Nuclei (%): 46%
  Population Tubulin-Different-Phenotype (%): 21%
  Total Cell Count: 182
[2]
  Population Apoptotic (%): 8%
  Population Fragmented Nuclei (%): 6%
  Population Healthy Nuclei (%): 42%
  Population Hoechst High Intensity Objects (%): 4%
  Population Membrane Permeable-Phenotype (%): 6%
  Population Mitochondria Different-Phenotype (%): 6%
  Population Mitotic Cells (%): 91%
  Population Normal (%): 95%
  Population Pyknosed Nuclei (%): 50%
  Population Tubulin-Different-Phenotype (%): 6%
  Total Cell Count: 145
[3]
  Population Apoptotic (%): 36%
  Population Fragmented Nuclei (%): 10%
  Population Healthy Nuclei (%): 38%
  Population Hoechst High Intensity Objects (%): 14%
  Population Membrane Permeable-Phenotype (%): 4%
  Population Mitochondria Different-Phenotype (%): 63%
  Population Mitotic Cells (%): 63%
  Population Normal (%): 85%
  Population Pyknosed Nuclei (%): 50%
  Population Tubulin-Different-Phenotype (%): 33%
  Total Cell Count: 203
[4]
  Population Apoptotic (%): 10%
  Population Fragmented Nuclei (%): 4%
  Population Healthy Nuclei (%): 51%
  Population Hoechst High Intensity Objects (%): 3%
  Population Membrane Permeable-Phenotype (%): 5%
  Population Mitochondria Different-Phenotype (%): 18%
  Population Mitotic Cells (%): 89%
  Population Normal (%): 96%
  Population Pyknosed Nuclei (%): 43%
  Population Tubulin-Different-Phenotype (%): 16%
  Total Cell Count: 212
[5]
  Population Apoptotic (%): 43%
  Population Fragmented Nuclei (%): 16%
  Population Healthy Nuclei (%): 38%
  Population Hoechst High Intensity Objects (%): 12%
  Population Membrane Permeable-Phenotype (%): 3%
  Population Mitochondria Different-Phenotype (%): 46%
  Population Mitotic Cells (%): 56%
  Population Normal (%): 87%
  Population Pyknosed Nuclei (%): 45%
  Population Tubulin-Different-Phenotype (%): 24%
  Total Cell Count: 185
[6]
  Population Apoptotic (%): 8%
  Population Fragmented Nuclei (%): 6%
  Population Healthy Nuclei (%): 56%
  Population Hoechst High Intensity Objects (%): 5%
  Population Membrane Permeable-Phenotype (%): 12%
  Population Mitochondria Different-Phenotype (%): 13%
  Population Mitotic Cells (%): 91%
  Population Normal (%): 94%
  Population Pyknosed Nuclei (%): 36%
  Population Tubulin-Different-Phenotype (%): 21%
  Total Cell Count: 168
[7]
  Population Apoptotic (%): 51%
  Population Fragmented Nuclei (%): 13%
  Population Healthy Nuclei (%): 46%
  Population Hoechst High Intensity Objects (%): 16%
  Population Membrane Permeable-Phenotype (%): 5%
  Population Mitochondria Different-Phenotype (%): 48%
  Population Mitotic Cells (%): 48%
  Population Normal (%): 83%
  Population Pyknosed Nuclei (%): 39%
  Population Tubulin-Different-Phenotype (%): 26%
  Total Cell Count: 236
[8]
  Population Apoptotic (%): 13%
  Population Fragmented Nuclei (%): 5%
  Population Healthy Nuclei (%): 69%
  Population Hoechst High Intensity Objects (%): 4%
  Population Membrane Permeable-Phenotype (%): 8%
  Population Mitochondria Different-Phenotype (%): 17%
  Population Mitotic Cells (%): 86%
  Population Normal (%): 96%
  Population Pyknosed Nuclei (%): 25%
  Population Tubulin-Different-Phenotype (%): 24%
  Total Cell Count: 275
[9]
  Population Apoptotic (%): 44%
  Population Fragmented Nuclei (%): 20%
  Population Healthy Nuclei (%): 43%
  Population Hoechst High Intensity Objects (%): 16%
  Population Membrane Permeable-Phenotype (%): 2%
  Population Mitochondria Different-Phenotype (%): 27%
  Population Mitotic Cells (%): 55%
  Population Normal (%): 83%
  Population Pyknosed Nuclei (%): 36%
  Population Tubulin-Different-Phenotype (%): 26%
  Total Cell Count: 254
[10]
  Population Apoptotic (%): 14%
  Population Fragmented Nuclei (%): 6%
  Population Healthy Nuclei (%): 80%
  Population Hoechst High Intensity Objects (%): 5%
  Population Membrane Permeable-Phenotype (%): 11%
  Population Mitochondria Different-Phenotype (%): 6%
  Population Mitotic Cells (%): 85%
  Population Normal (%): 94%
  Population Pyknosed Nuclei (%): 12%
  Population Tubulin-Different-Phenotype (%): 24%
  Total Cell Count: 299
[11]
  Population Apoptotic (%): 29%
  Population Fragmented Nuclei (%): 18%
  Population Healthy Nuclei (%): 45%
  Population Hoechst High Intensity Objects (%): 11%
  Population Membrane Permeable-Phenotype (%): 2%
  Population Mitochondria Different-Phenotype (%): 19%
  Population Mitotic Cells (%): 70%
  Population Normal (%): 88%
  Population Pyknosed Nuclei (%): 35%
  Population Tubulin-Different-Phenotype (%): 21%
  Total Cell Count: 279
[12]
  Population Apoptotic (%): 6%
  Population Fragmented Nuclei (%): 6%
  Population Healthy Nuclei (%): 83%
  Population Hoechst High Intensity Objects (%): 2%
  Population Membrane Permeable-Phenotype (%): 3%
  Population Mitochondria Different-Phenotype (%): 5%
  Population Mitotic Cells (%): 94%
  Population Normal (%): 97%
  Population Pyknosed Nuclei (%): 9%
  Population Tubulin-Different-Phenotype (%): 14%
  Total Cell Count: 534
